Assay outcomes (PubChem)
Most compounds without a hit are left out; they make up all but 1.8% or so of the library.
Tn7 DDE FP – inhibitors of Tn7 peptide binding to fibrin DD(E), primary screen, biochemical, fluorescence polarization, human fibrin, Tn7 probe. Fibrinogen beta chain (Homo sapiens), P02675. FP displacement of FITC-Tn7 peptide from fibrin DD(E); 0% = median of compound wells per plate. AID 720508, 2013. 0.13% of 370,000 active. inhibition, % at 8.3 µM;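 active = inhibition above the mean of compounds falling within the control limits plus 3 SD of them, cut at about 14% in these data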;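 also: 0% = plate median of compound wells and 100% = 10 µM Aha-Tn7 peptide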
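Test system: human clot-derived fibrin DD(E) complex / Quantity: 2 µM final DD(E) protein / Incubation: 10 min plus 3 h, room temperature / Measured by: fluorescence polarization / Benchmarks: high control of 10 µM Aha-Tn7 peptide / Replicates: singlicate testing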
ABHD4 inh – ABHD4 inhibitors, primary screen, biochemical, fluorescence polarization, mouse | purified mABHD4, FP-Rh probe fluorescence polarization | 0.54% of 370,000 active | (Lyso)-N-acylphosphatidylethanolamine lipase (Mus musculus), Q8VD66 | inhibition, % at 8.92 µM;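 active = inhibition exceeding the mean over every tested compound plus 3 SD, cut at about 30% in these data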;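 also: 0% = plate median of compound wells and 100% = S159A mutant with DMSO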
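Assay system: Wild-type mouse ABHD4 protein | Medium: HEPES pH 7.0 buffer, 150 mM NaCl, 0.01% Pluronic F-127 | Incubation: Enzyme–compound pre-incubation 45 min, then probe 60 min, both 25 °C | Technique: Fluorescence polarization with parallel and perpendicular emission, 525/598 nm | Evaluation: % inhibition of FP-Rh probe binding versus controls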
TCR-CD3 inh – inhibitors of human TCR-CD3 interaction, primary screen, biochemical, fluorescence, TAMRA-labeled TCR probe. T-cell receptor (TCR). inhibition, % at 9.4 µM. 0.37% of 360,000 active. AID 651800, 2012; in the data active = inhibition above about 19%;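 also: recombinant mutant TCR 2C K166C tagged with TAMRA read by polarization; 0% = receptor in buffer alone and 100% = receptor with positive control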
HTRA1 inh – HTRA1 serine protease inhibitors, primary screen, biochemical, fluorescence polarization, HTS. AID 504803, 2011. 0.5% of 340,000 active. recombinant HTRA1, FP-rhodamine activity-based probe. inhibition, % at 5.96 µM; in the data active = inhibition above about 36%;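 also: 0% = enzyme with DMSO and 100% = wells lacking enzyme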
DDE Tn6 FP inh – inhibitors of Tn6 peptide binding to fibrin DD(E), primary screen, biochemical, fluorescence polarization, human fibrin, Tn6 probe | Fibrinogen beta chain (Homo sapiens), P02675 | Fibrin DD(E) TRITC-Tn6 fluorescence polarization displacement | inhibition, % at 8.3 µM | 0.21% of 370,000 active | AID 720509, 2013;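 active = inhibition above a per-campaign cutoff: mean of compounds within control limits plus 3 SD, cut at about 15% in these data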;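 also: 0% = median of all compound wells on the plate and 100% = blocking peptide control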
SIAE inh – human SIAE inhibitors, primary screen, biochemical, fluorescence polarization, FP-Rh probe, 1536-well HTS. Sialate O-acetylesterase (Homo sapiens), Q9HAT2. SIAE FP-Rh probe binding. inhibition, % at 9.66 µM. 0.69% of 370,000 active. AID 1053197, 2014;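 active = inhibition above a cutoff: mean of compounds within the control limits plus 3 SD of those, cut at about 17% in these data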;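 also: 0% = plate median of compound wells and 100% = probe without SIAE protein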
Target sequence (Q9HAT2 whole entry, looked up): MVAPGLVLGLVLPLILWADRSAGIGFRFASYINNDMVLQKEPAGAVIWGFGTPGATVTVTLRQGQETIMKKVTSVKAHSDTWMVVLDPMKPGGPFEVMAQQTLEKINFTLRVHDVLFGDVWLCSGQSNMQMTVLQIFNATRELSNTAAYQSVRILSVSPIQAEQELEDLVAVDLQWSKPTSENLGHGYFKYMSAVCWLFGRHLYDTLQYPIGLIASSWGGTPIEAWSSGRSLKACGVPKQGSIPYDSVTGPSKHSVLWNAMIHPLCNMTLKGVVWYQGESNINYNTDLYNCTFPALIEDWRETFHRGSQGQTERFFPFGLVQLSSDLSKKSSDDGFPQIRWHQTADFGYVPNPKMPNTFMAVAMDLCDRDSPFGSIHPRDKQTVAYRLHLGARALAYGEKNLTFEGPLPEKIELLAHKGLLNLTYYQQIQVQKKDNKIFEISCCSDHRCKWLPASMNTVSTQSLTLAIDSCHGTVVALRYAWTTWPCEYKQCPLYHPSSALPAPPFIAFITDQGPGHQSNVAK
SIAE inh conf – human SIAE inhibitors, retest, confirmation, biochemical, fluorescence polarization, FP-Rh probe, triplicate. 13% of 2,300 active. AID 1117263, 2014. shares compounds with SIAE inh. SIAE FP-Rh activity-based probe. inhibition, % at 9.66 µM;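 active = mean inhibition of the replicates above the hit cutoff set in the primary screen, cut at about 17% in these data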;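 also: 0% = SIAE with DMSO and probe and 100% = probe without SIAE; inhibitors lower polarization as more probe stays unbound to SIAE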
Numbers without * were called inactive; . = no result given.

SMILES	Tn7 DDE FP	ABHD4 inh	TCR-CD3 inh	HTRA1 inh	DDE Tn6 FP inh	SIAE inh	SIAE inh conf
Cc1[nH]c2ccccc2c1/C=N/NC(=S)NC(C)C	0.7	9.6	-2.3	16.7	3.9	20.0*	14.2
S=C(NCc1ccc2[nH]c3c(c2c1)CCCC3)Nc1ccccc1	6.8	13.9	1.1	17.4	-0.2	23.4*	8.9
CCCCCOc1ccc(/C=N/NC(=O)CSc2nnc(-c3ccc(OC)cc3)n2-c2ccc(C)cc2)cc1	1.4	-0.2	.	.	-5.9	0.5	.
C#CCN1CC(N(C)CCOC(=O)CCCc2ccccc2)CS1(=O)=O (stereo not drawn)	-4.1	4.5	.	.	2.4	4.2	.
O=C1CCC2(CCCCC2)N1CCCO	1.4	3.3	.	.	1.5	0.1	.
Cc1ccccc1CNC(=O)C1C2C=CC3(CN(Cc4ccccc4)C(=O)C13)O2 (stereo not drawn)	-2.6	-2.1	.	.	7.5	3.9	.
COc1ccc(CNC(=O)COC(=O)C2CC2C)cc1OC (stereo not drawn)	1.8	5.5	-2.5	15.4	2.3	23.9*	-1.9
COc1ccccc1OCc1ccc(C(=O)N2CCOCC2)o1	4.4	-0.1	-4.0	2.5	2.9	20.3*	4.0
COc1ccc(N2CCN(C(=O)CSc3nnnn3C3CC3)CC2)cc1	2.2	-1.3	-0.8	10.5	5.2	19.5*	-2.5
Cc1ccccc1C(=O)Nc1nncs1	-7.2	2.7	2.9	-2.0	0.0	0.8	.
C[C@H](CO)N1C[C@H](C)[C@@H](CN(C)S(=O)(=O)c2ccc(F)cc2)Oc2ccc(NC(=O)Nc3ccc4c(c3)OCO4)cc2C1=O	0.3	6.2	-0.5	5.7	-2.1	22.0*	7.5
CC(=O)Nc1ccc(/C=N/Nc2nc3ccccc3[nH]2)cc1	-0.5	17.9	-1.6	6.7	-0.8	4.8	.
Cc1nc(Nc2ccc(Cl)cc2)c2nnn(Cc3ccccc3)c2n1	1.4	-0.1	2.8	-8.6	2.4	0.6	.
O=C(O)c1ccc(-c2cccc(Cl)c2)o1	-2.7	-4.9	1.7	-3.8	-1.7	18.5*	6.6
C/C(=N\O)c1cc(Cl)cc(Cl)c1O	4.1	6.6	-3.7	0.8	-4.4	24.8*	30.3*
Cc1ccccc1S(=O)(=O)N1CCCc2nc(-c3ccc(F)cc3)ccc21	-1.4	-7.6	6.3	.	-5.6	5.0	.
CCC1CCC2(CC1)NC(=O)N(CC(=O)NCc1ccccc1Cl)C2=O (stereo not drawn)	3.7	6.1	8.9	-1.4	12.1	17.4*	3.5
O=C(Nc1nncs1)c1c(F)c(F)c(F)c(F)c1F	0.0	5.9	-0.3	-5.8	0.3	20.2*	1.1
C=CCN1[C@H](C)COc2cc(F)ccc2S1(=O)=O	-4.1	-2.9	.	.	9.5	-5.0	.
O=C(CN1CCN(c2ccccc2O)CC1)NC(c1ccccc1)c1ccccc1	-3.1	-7.4	-1.3	-7.8	-1.0	18.2*	3.8
Cc1cc(C(=O)N/N=C/c2ccc([N+](=O)[O-])cc2)c2ccccc2n1	2.0	-3.1	8.5	4.5	-1.4	-4.0	.
CNc1c(NS(=O)(=O)c2ccc(Cl)cc2)c(=O)oc2ccccc12	4.8	-2.0	-0.3	-5.8	3.7	-5.6	.
C[C@@H]1CN(c2ccc(N3CCNC[C@@H]3C)cc2C#N)CCN1Cc1ccccc1	6.2	9.7	7.0	.	1.7	19.5*	3.5
Cc1cccnc1N=O	4.6	-2.3	-2.1	.	8.2	-3.8	.
CCOC(=O)C=Nc1c(N)n(C)c(=O)n(C)c1=O	-3.5	0.4	-3.5	-8.6	3.6	-0.1	.
CCOC(=O)c1sc(Nc2nc3c(OC)cccc3s2)cc1C	-18.3	8.6	-6.5	-1.8	-8.8	19.4*	0.8
